The source made the active and inactive calls.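 Rule for the calls, unless noted: active = viability at or below 30% in both replicate assays; inconclusive = viability at or below 30% in just one of the two assays; inactive = the rest.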

Test [1] can be described thus: Her2 expression decrease, cell viability multiplex – SKBR3 breast tumor cells, AlphaScreen, ATP viability, primary screen (AID 461;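 active = Her2 level under about 52% in both replicate screens, with viability over 70% of control, limit read from the data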;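 for Her2 level: lower value means less Her2 protein in the cells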;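 for viability: percent of carrier control wells set as 100% viability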). Particulars: SKBR3 Her2 protein level, 18-24 h, measured here: SKBR3 viability, ATP luminescence, at 10 µM. On the technique in general: Alpha assays give light when donor and acceptor beads are brought close together.
Test [2] addresses Receptor tyrosine-protein kinase erbB-2 (Homo sapiens) (UniProt P04626). The description is as above. To be noted: 18-24 h, at 10 µM, stronger effect = lower value.
Test [3] in a line: reduced viability of SK-BR-3 breast cancer cells – cell-based, 24 h, human, pilot screen (AID 572;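 active = viability at or below 10% of carrier control in both of two separate runs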;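 note: compound exposure lasted between 18 and 24 h rather than exactly 24 h; 100% = carrier-treated control wells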). To be noted: SK-BR-3 viability, CellTiter-Glo luminescence, at 10 µM, stronger effect = lower value.
The nature of test [4]: HUVEC growth inhibition – cell-based, human, primary screen (AID 575).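 Note: 100% = median of untreated cell wells with 0.1% DMSO on each plate.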 To be noted: HUVEC proliferation, CellTiter-Glo luminescence, 72 h; at 10 µM; stronger effect = lower value. Put shortly:
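material = primary HUVEC, no more than 12 passages | input = 1250 cells per well | controls = vehicle and MePR control wells | measured by = CTG luminescence | times = 72 h compound incubation | format = collagen-coated 384-well format | read-out = % viability vs DMSO wells | doses = single 10 µM dose, 0.1% DMSO, from 5x medium stock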

Test [5] in a line: H69AR cell proliferation blockers – human, duplicate replicates, primary screen (AID 580;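 active = viability at or under a set limit in both replicates, limit being median viability minus 3 SD, cut at about 48% in these data, passing the limit was not always enough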;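 note: 100% = mean luminescence of untreated wells and 0% = no signal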). To be noted: H69AR lung tumor cells viability, ATP luminescence, 72 h; at 10 µM; stronger effect = lower value.
A short description of test [6]: MRP1 drug-resistance reversers in H69AR cells – cell-based, doxorubicin co-treatment, pilot screen (AID 601;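 active = viability loss from added drug above about 55%, and viability with drug at most 40%, in both replicates, limit read from the data, passing the limit was not always enough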). Particulars: CellTiter-Glo, 72 h, at 10 µM; for differential viability (reversal): stronger effect = higher value. On the technique in general: Cellular ATP, detected with luciferase, serves as a proxy for viable cell number.
Test [7] in a line: yeast transport mutant growth inhibition pilot in 384-well plates, post-Golgi transport modulator project (AID 636; in the data active = inhibition above about 31%). To be noted: absorbance 615 nm, about 18 h, stronger effect = higher value.
A short description of test [8]: growth suppression of yeast trafficking mutant, preliminary HTS, modulators of trafficking downstream of Golgi apparatus project, 1536-format plate, OD 615 nm (AID 637; in the data active = inhibition above about 30%). To be noted: yeast transport mutant growth, absorbance 615 nm, 18 h; stronger effect = higher value.
Where [9] appears, read: H69AR cells + 2 uM doxorubicin, measured here: viability with 2 uM doxorubicin, stronger effect = lower value.
Setting [10] is: H69AR cells, compound alone cytotoxicity.

Sequence of Receptor tyrosine-protein kinase erbB-2 (Homo sapiens) (P04626 whole entry, looked up): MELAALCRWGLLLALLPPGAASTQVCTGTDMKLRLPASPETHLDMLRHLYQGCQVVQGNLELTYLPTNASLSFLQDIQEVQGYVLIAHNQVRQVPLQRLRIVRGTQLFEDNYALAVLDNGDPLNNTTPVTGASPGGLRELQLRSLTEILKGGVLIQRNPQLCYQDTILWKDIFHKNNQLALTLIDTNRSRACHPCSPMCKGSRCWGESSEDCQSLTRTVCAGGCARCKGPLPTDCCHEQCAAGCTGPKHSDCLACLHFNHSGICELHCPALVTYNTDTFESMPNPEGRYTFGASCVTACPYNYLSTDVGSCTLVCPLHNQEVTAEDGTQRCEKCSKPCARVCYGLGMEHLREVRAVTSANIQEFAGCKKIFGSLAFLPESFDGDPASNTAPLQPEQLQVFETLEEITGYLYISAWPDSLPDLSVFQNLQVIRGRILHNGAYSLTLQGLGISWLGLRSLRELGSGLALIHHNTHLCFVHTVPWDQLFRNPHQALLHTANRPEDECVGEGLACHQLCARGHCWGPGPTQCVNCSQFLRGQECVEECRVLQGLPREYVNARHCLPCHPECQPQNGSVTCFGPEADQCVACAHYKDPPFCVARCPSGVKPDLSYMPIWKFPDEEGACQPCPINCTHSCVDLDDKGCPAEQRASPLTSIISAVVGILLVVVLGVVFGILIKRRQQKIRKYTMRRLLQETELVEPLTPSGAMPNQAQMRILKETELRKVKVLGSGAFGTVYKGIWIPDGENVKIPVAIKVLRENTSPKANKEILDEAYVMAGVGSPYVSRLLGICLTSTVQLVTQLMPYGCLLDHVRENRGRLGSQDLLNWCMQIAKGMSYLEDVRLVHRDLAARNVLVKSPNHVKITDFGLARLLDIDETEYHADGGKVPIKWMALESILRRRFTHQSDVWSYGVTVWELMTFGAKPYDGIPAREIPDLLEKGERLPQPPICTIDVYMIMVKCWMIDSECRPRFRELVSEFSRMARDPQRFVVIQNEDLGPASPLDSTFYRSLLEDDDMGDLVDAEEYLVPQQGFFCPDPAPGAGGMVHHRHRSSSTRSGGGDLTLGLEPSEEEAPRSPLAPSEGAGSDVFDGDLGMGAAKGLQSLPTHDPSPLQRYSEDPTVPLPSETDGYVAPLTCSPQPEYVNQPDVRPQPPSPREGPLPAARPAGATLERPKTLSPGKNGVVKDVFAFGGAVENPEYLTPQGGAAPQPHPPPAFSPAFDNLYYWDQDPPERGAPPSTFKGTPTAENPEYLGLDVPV

In general, viability refers to a read-out of living cells in per cent, often relative to untreated cells. Usually inhibition stands for the change of the read-out against control, counted positive when it falls. Turning to `Cn1c(=O)cc(SCC(=O)N2CCOCC2)c2ccc(Cl)cc21`, the viability was 108% in test [1]; 108% (inactive) in test [3]; 76.1% (inactive) in test [4]; 93.2% (inactive) in test [5]; 83.3% in test [6] (setting [9]); 93.2% in test [6] (setting [10]). Moreover, the Her2 level in test [2] was 99.5% (inactive). The differential viability (reversal) in test [6] (H69AR cells + 2 uM doxorubicin) was 9.88% (inactive). Besides, the inhibition was -2.37% (inactive) in test [7] and -1.61% (inactive) in test [8].
Consider `CC(=O)c1ccc(OC(=O)c2cccs2)cc1`, for which the viability in test [1] was 86%; in test [3] it was 86% (inactive); in test [4] it was 94.1% (inactive); in test [5], 105% (inactive); in test [6] (setting [9]), 110%; in test [6] (setting [10]), 105%. Besides, the Her2 level in test [2] is 94.5% (inactive). Further, the differential viability (reversal) in test [6] (H69AR cells + 2 uM doxorubicin) was -5.42% (inactive). Moreover, the inhibition is -3.11% (inactive) in test [7] and 3.61% (inactive) in test [8].
Take `O=C(Nc1ccc(N2CCOCC2)cc1)c1cccc(S(=O)(=O)N2CCCC2)c1`: the viability was 88.5% in test [1]; 88.5% (inactive) in test [3]; 96.8% (inactive) in test [4]; 98.4% (inactive) in test [5]; 93.1% in test [6] (setting [9]); 98.4% in test [6] (setting [10]). Moreover, the Her2 level in test [2] is 85% (inactive). For the same molecule, the differential viability (reversal) in test [6] (H69AR cells + 2 uM doxorubicin) was 5.26% (inactive). Moreover, the inhibition in test [7] is -5% (inactive); in test [8], -2% (inactive).
`CCC1Oc2ccccc2N(CC(=O)Nc2ccc(OC)cc2OC)C1=O` (stereo not given): the viability in test [1] is 90.5%; in test [3], 90.5% (inactive); in test [4], 106% (inactive); in test [5], 100% (inactive); in test [6] (setting [9]) it was 85.3%; in test [6] (setting [10]), 100%. The Her2 level in test [2] is 95.5% (inactive). Further, the differential viability (reversal) in test [6] (H69AR cells + 2 uM doxorubicin) is 15% (inactive). In addition, the inhibition was -2.24% (inactive) in test [7] and -1.09% (inactive) in test [8].
Turning to `O=C(OC1CCOC1=O)c1ccc2ccccc2n1` (stereo not given), the viability was 98.5% in test [1]; 98.5% (inactive) in test [3]; 101% (inactive) in test [4]; 102% (inactive) in test [5]; 93.4% in test [6] (setting [9]); 102% in test [6] (setting [10]). The Her2 level in test [2] is 85% (inactive). Moreover, the differential viability (reversal) in test [6] (H69AR cells + 2 uM doxorubicin) was 9.04% (inactive). Besides, the figures for the inhibition in test [7] and in test [8] were -6.93% (inactive) and 1.75% (inactive), respectively.
On to `Cc1cc(C)nc(NC(=O)c2ccc(OC(C)C)cc2)n1`, for which the viability in test [1] is 102%; in test [3] it was 102% (inactive); in test [4], 95.8% (inactive); in test [5] it was 104% (inactive); in test [6] (setting [9]), 90.2%; in test [6] (setting [10]), 104%. In addition, in test [2], the Her2 level was 90% (inactive). Also, the differential viability (reversal) in test [6] (H69AR cells + 2 uM doxorubicin) is 14.3% (inactive). The figures for the inhibition in test [7] and in test [8] were -6.03% (inactive) and -4.13% (inactive), respectively.
With `O=S(=O)(c1ccc(-c2csc(-c3cccnc3)n2)cc1)N1CCCCC1`, the viability in test [1] is 106%; in test [3] it was 106% (inactive); in test [4], 81.1% (inactive); in test [5] it was 84.2% (inactive); in test [6] (setting [9]), 83%; in test [6] (setting [10]) it was 84.2%. The Her2 level in test [2] is 102% (inactive). Further, the differential viability (reversal) in test [6] (H69AR cells + 2 uM doxorubicin) is 1.22% (inactive). Moreover, the inhibition in test [7] was 0% (inactive); in test [8] it was -1.75% (inactive).
`C=CCSc1nc(N)c(C(=O)Nc2ccccc2C)cc1C(N)=O`: the viability in test [1] is 93%; in test [3], 93% (inactive); in test [4], 99.9% (inactive); in test [5], 87.4% (inactive); in test [6] (setting [9]), 89.6%; in test [6] (setting [10]), 87.4%. Moreover, the Her2 level in test [2] is 121% (inactive). In addition, the differential viability (reversal) in test [6] (H69AR cells + 2 uM doxorubicin) was -2.21% (inactive). Besides, the inhibition in test [7] was 4.42% (inactive); in test [8], 4.67% (inactive).
With `COC(=O)C(NC(C)=O)(Nc1nc2ccc(S(C)(=O)=O)cc2s1)C(F)(F)F` (stereo not given), the viability in test [1] was 96.5%; in test [3], 96.5% (inactive); in test [4] it was 93.8% (inactive); in test [5] it was 102% (inactive); in test [6] (setting [9]) it was 101%; in test [6] (setting [10]), 102%. Moreover, the Her2 level in test [2] is 87.5% (inactive). Moreover, the differential viability (reversal) in test [6] (H69AR cells + 2 uM doxorubicin) was 1.18% (inactive). The inhibition in test [7] was -2.11% (inactive); in test [8], -1.27% (inactive).
Consider `COc1ccc(-c2noc(CCCC(=O)O)n2)cc1`, for which the viability in test [1] is 130%; in test [3], 130% (inactive); in test [4] it was 97.1% (inactive); in test [5], 95% (inactive); in test [6] (setting [9]) it was 89.9%; in test [6] (setting [10]) it was 95%. Further, the Her2 level in test [2] is 91.5% (inactive). Besides, the differential viability (reversal) in test [6] (H69AR cells + 2 uM doxorubicin) was 5.04% (inactive). The inhibition in test [7] is -6.4% (inactive); in test [8], 5.08% (inactive).
Turning to `CCNS(=O)(=O)c1c(C)cc(N2CCCC2=O)cc1C`, the viability was 95.5% in test [1]; 95.5% (inactive) in test [3]; 112% (inactive) in test [4]; 98.8% (inactive) in test [5]; 90.6% in test [6] (setting [9]); 98.8% in test [6] (setting [10]). Besides, in test [2], the Her2 level was 109% (inactive). Also, the differential viability (reversal) in test [6] (H69AR cells + 2 uM doxorubicin) was 8.17% (inactive). Also, the inhibition in test [7] was -3.87% (inactive); in test [8], -1.31% (inactive).
In the case of `CCOC(=O)N1CCN(S(=O)(=O)c2ccc(Br)s2)CC1`, the viability was 103% in test [1]; 103% (inactive) in test [3]; 100% (inactive) in test [4]; 94.4% (inactive) in test [5]; 86.5% in test [6] (setting [9]); 94.4% in test [6] (setting [10]). Besides, the Her2 level in test [2] was 112% (inactive). Moreover, in test [6] (H69AR cells + 2 uM doxorubicin), the differential viability (reversal) is 7.92% (inactive). The inhibition was -3.03% (inactive) in test [7] and 2.95% (inactive) in test [8].
`Cc1cc(SCC(N)=O)nc(SCC(=O)c2ccccc2)n1`: the viability in test [1] is 92.5%; in test [3] it was 92.5% (inactive); in test [4], 106% (inactive); in test [5], 99.8% (inactive); in test [6] (setting [9]), 89.7%; in test [6] (setting [10]), 99.8%. In test [2], the Her2 level was 89% (inactive). Moreover, in test [6] (H69AR cells + 2 uM doxorubicin), the differential viability (reversal) is 10.1% (inactive). For the same molecule, the figures for the inhibition in test [7] and in test [8] were -0.53% (inactive) and -5.08% (inactive), respectively.
Take `O=C(c1ccccc1)c1ccc2nc[nH]c2c1`: the viability is 96.5% in test [1]; 96.5% (inactive) in test [3]; 75.4% (inactive) in test [4]; 102% (inactive) in test [5]; 117% in test [6] (setting [9]); 102% in test [6] (setting [10]). In addition, the Her2 level in test [2] was 89.5% (inactive). In test [6] (H69AR cells + 2 uM doxorubicin), the differential viability (reversal) is -15.3% (inactive). Besides, the inhibition in test [7] is 0.26% (inactive); in test [8], 3.06% (inactive).

These data come from PubChem BioAssay.
